Experimental data of several laboratories.
Each line is one published result; the experiments were not run side by side.
Target: Tyrosine-protein kinase Blk (BLK, Homo sapiens, UniProt P51451)

Cn1cncc1[C@](O)(COc1ccc(C#N)cc1-c1ccc(OC(F)(F)F)cc1)c1ccc(C#N)cc1
remaining binding (cell-free assay, competition with immobilised ligand; 1 µM): 90%

CC(C)(C)c1cc(C=C(C#N)C#N)cc(Br)c1O
remaining activity (enzyme activity, inhibitor; 0.5 µM): 97.9%

Cn1cc(-c2cc(F)cc(N3CCn4c(cc5c4CCCC5)C3=O)c2CO)cc(Nc2ccc(N3CCN(C4COC4)CC3)cn2)c1=O
inhibition (enzyme activity, inhibitor; 0.1 µM): 14%

COc1ncccc1-c1cnn2ccc(N3CCN(C(=O)OC(C)C)CC3)nc12
remaining binding (binding, competition with immobilised ligand; 1 µM): 100%

C#Cc1n[nH]c2c(-c3cn([C@@H](C)c4ccccn4)c(=O)[nH]c3=O)cc(F)cc12
inhibition (enzyme activity, inhibitor; 0.1 µM): -5.3%

Cn1cc(-c2cccc(N3CCc4c(sc5c4CC(C)(C)C5)C3=O)c2CO)cc(Nc2ccncn2)c1=O
inhibition (enzyme activity, inhibitor; 1 µM): -3%

Nc1ncc(-c2nc(N3CCOCC3)nc(N3CCOCC3)n2)c(C(F)F)n1
remaining binding (binding, competition with immobilised ligand; 10 µM): 70%

Cc1nn(C)cc1-c1nc2c(N3CCN(Cc4ccc(Cl)cc4)CC3)c(Cl)cnc2[nH]1
remaining binding (binding, competition with immobilised ligand; 1 µM): 100%

O=c1[nH]c2ccccc2n1C1CCN(Cc2ccc(-c3[nH]c4cc5ncnc5cc4nc3-c3ccccc3)cc2)CC1
remaining signal (cell-free assay; 0.5 µM): 106%

COc1cc(Nc2ncc(F)c(Nc3ccc4c(n3)NC(=O)C(C)(C)O4)n2)cc(OC)c1OC
inhibition (binding, competition with immobilised ligand; 10 µM): 100%

C#Cc1n[nH]c2c(-c3cn([C@@H](C)c4ccccc4)c(=O)[nH]c3=O)cc(F)cc12
inhibition (enzyme activity, inhibitor; 0.1 µM): -5.4%
